{"source": "paper PMC9298613", "about": "(Journal of Food and Drug Analysis, 2018)", "key": {"[1]": {"assay": "Pharmacokinetics of APZ in rat plasma", "format": "in vivo, Wistar rats"}, "[2]": {"tested_on": "CYP3A2", "assay": "Western blot of hepatic CYP3A2 protein expression", "format": "in vivo, Wistar rats", "conditions": "for Reduction of CYP3A2 protein: rat received SA, compared with rats received APZ alone", "summary_of_the_method": "(§1)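 Wistar rats (190–210 g, n = 6/group), food withheld 12 h beforehand. Antipsychotic test compound 3 mg/kg p.o. once on day 15 or daily for 15 days; controls given oral saline for 15 days. After ether euthanasia, liver excised. 25 μg hepatic protein run on 10% SDS gel, transferred to PVDF, primary antibody overnight at 4 °C, HRP secondary 60 min. Chemiluminescence, densitometry, β-actin also probed. Mean ± SD, ANOVA/Dunnett.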"}, "[3]": {"tested_on": "CYP3A2 and CYP2D6", "assay": "Hepatic CYP3A2 and CYP2D6 protein expression, summary statements", "format": "in vivo, Wistar rats", "conditions": "APZ after single or multiple dosing", "summary_of_the_method": "as §1"}, "[4]": {"conditions": "at steady state; cited from earlier work"}, "[5]": {"tested_on": "CYP2D6", "assay": "Western blot of hepatic CYP2D6 protein expression", "format": "in vivo, Wistar rats", "conditions": "for Reduction of CYP2D6 protein: rat received SA, compared with rats received APZ alone", "summary_of_the_method": "as §1"}, "[6]": {"conditions": "APZ 3 mg/kg p.o. daily for 15 days (multiple doses), with or without SA 20 mg/kg p.o. for 15 days, mean ± SD, n = 6"}, "[7]": {"conditions": "Wistar, rat, plasma, po, 3 mg/kg"}, "[8]": {"conditions": "multiple dose of APZ 3 mg/kg p.o. 15 days, compared to normal controls, p < 0.05"}, "[9]": {"conditions": "single dose of APZ 3 mg/kg p.o., liver, compared with normal controls, p <0.05"}, "[10]": {"conditions": "administration of SA, in contrast to rats treated with multiple doses of APZ, p <0.05"}, "[11]": {"conditions": "animals treated with SA for 15 days, compared to rats treated with a single dose of APZ"}}}
{"molecule": "O=C1CCc2ccc(OCCCCN3CCN(c4cccc(Cl)c4Cl)CC3)cc2N1", "note": "[APZ, 7-[4-[4-(2,3-dichlorophenyl)-1-piperazinyl]butoxy]-3,4-dihydrocarbostyril]", "values": [{"measurement": "AUMC 0-∞", "setting": "[1]; [6]", "result": "3443.83 ± 234.17", "unit": "ng/ml × h^^2"}, {"measurement": "CL", "setting": "[1]; [6]", "result": "2.28 ± 0.09", "unit": "mL/h/kg"}, {"measurement": "Ke", "setting": "[1]; [6]", "result": "0.04 ± 0.005", "unit": "h⁻¹"}, {"measurement": "Vd", "setting": "[1]; [6]", "result": "0.06501 ± 0.00653", "unit": "L/kg"}, {"measurement": "Tmax", "setting": "[1]; [7]", "result": 8, "unit": "h"}, {"measurement": "k el", "setting": "[1]; [7]", "result": "1.11e-05", "unit": "s⁻¹"}, {"measurement": "AUC(0-t)", "setting": "[1]; Wistar, rat, plasma, po, 3 mg/kg, AUC 0-t, APZ 3 mg/kg p.o. daily for 15 days (multiple doses), with or without SA 20 mg/kg p.o. for 15 days, mean ± SD, n = 6", "result": "122 ± 3.45", "unit": "ng·h/mL"}, {"measurement": "AUC(0-inf)", "setting": "[1]; Wistar, rat, plasma, po, 3 mg/kg, AUC 0-∞, APZ 3 mg/kg p.o. daily for 15 days (multiple doses), with or without SA 20 mg/kg p.o. for 15 days, mean ± SD, n = 6", "result": "132 ± 4.85", "unit": "ng·h/mL"}, {"measurement": "Cmax", "setting": "[1]; Wistar, rat, plasma, po, 3 mg/kg, Cmax, APZ 3 mg/kg p.o. daily for 15 days (multiple doses), with or without SA 20 mg/kg p.o. for 15 days, mean ± SD, n = 6", "result": "7.08 ± 0.89", "unit": "ng/mL"}, {"measurement": "MRT inf", "setting": "[1]; Wistar, rat, plasma, po, 3 mg/kg, MRT 0-∞, APZ 3 mg/kg p.o. daily for 15 days (multiple doses), with or without SA 20 mg/kg p.o. for 15 days, mean ± SD, n = 6", "result": "26.1 ± 1.01", "unit": "h"}, {"measurement": "half-life", "setting": "[1]; Wistar, rat, plasma, po, 3 mg/kg, T1/2, APZ 3 mg/kg p.o. daily for 15 days (multiple doses), with or without SA 20 mg/kg p.o. for 15 days, mean ± SD, n = 6", "result": "19.8 ± 2.52", "unit": "h"}, {"measurement": "Enhancement in liver expression of CYP3A2", "setting": "[2]; [8]", "result": 135.29, "unit": "%"}, {"measurement": "Enhancement in CYP3A2 protein expression", "setting": "[2]; [9]", "result": 90, "unit": "%"}, {"measurement": "Increases in CYP3A2 and CYP2D6 expressions in hepatic tissues", "setting": "[3]", "result": "2–3 folds"}, {"measurement": "APZ converted to the major metabolite DAPZ", "setting": "[4]", "result": "about 40%"}, {"measurement": "Enhancement in liver expression of CYP2D6", "setting": "[5]; [8]", "result": 91.17, "unit": "%"}, {"measurement": "Increase in CYP2D6 expression", "setting": "[5]; [9]", "result": 82, "unit": "%"}]}
{"molecule": "COc1cc(C=CC(=O)O)cc(OC)c1O", "note": "[SA, 3,5-dimethoxy-4-hydroxycinnamic acid]", "values": [{"measurement": "Change in T1/2 of APZ on co-administration of SA (in words)", "setting": "[1]; APZ single dose, SA 20 mg/kg p.o. for 15 days, compared with APZ alone", "result": "without a significant change"}, {"measurement": "Reduction in hepatic expression of CYP3A2", "setting": "[2]; [10]", "result": 54.68, "unit": "%"}, {"measurement": "Reduction of CYP3A2 hepatic protein", "setting": "[2]; [11]", "result": 31.57, "unit": "%"}, {"measurement": "Reduction of CYP3A2 protein", "setting": "[2]; multiple dose study, p <0.05", "result": 73.75, "unit": "%"}, {"measurement": "Reduction of CYP3A2 protein", "setting": "[2]; single dose study, p <0.05", "result": 50.52, "unit": "%"}, {"measurement": "Reduction in hepatic expression of CYP2D6", "setting": "[5]; [10]", "result": 65.76, "unit": "%"}, {"measurement": "Reduction of CYP2D6 hepatic protein", "setting": "[5]; [11]", "result": 34.06, "unit": "%"}, {"measurement": "Reduction of CYP2D6 protein", "setting": "[5]; multiple dose study, p <0.05", "result": 71.15, "unit": "%"}, {"measurement": "Reduction of CYP2D6 protein", "setting": "[5]; single dose study, p <0.05", "result": 53.84, "unit": "%"}]}
